Experimental data reported in ChEMBL document CHEMBL4376884, “Toward a Rational Design of Polyamine-Based Zinc-Chelating Agents for Cancer Therapies” (J Med Chem, 2020).

Assay: Metal chelating activity assessed as Zn2+-compound complex formation by measuring stability constant for ZnL(OH) in 0.15M NaCl and hydroalcoholic solutions (H2O/EtOH 70:30) at 298.1K by potentiometric titration analysis
Summary of the method: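 Glass-electrode potentiometric titration with an Ag/AgCl reference in saturated KCl. The electrode was calibrated as an [H+] probe against standardized HCl with CO₂-free NaOH, using Gran's method (pKw 13.73(1)). Range was pH 2.0–11.0, with metal and ligand at 1×10⁻³ to 5×10⁻³ M in 1:1 ratio. At least two curves per compound were merged and fitted with HYPERQUAD.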

- log K: 2.81
SMILES: CN(CCNCc1ccccn1)CCNCc1ccccn1
